Results from the M2OR odorant receptor database.

Tests used:
Settings in all cases: stereoisomer not certain
UniProt L7MU75 = target: T1, UniProt L7MU75
T1 sequence (whole entry): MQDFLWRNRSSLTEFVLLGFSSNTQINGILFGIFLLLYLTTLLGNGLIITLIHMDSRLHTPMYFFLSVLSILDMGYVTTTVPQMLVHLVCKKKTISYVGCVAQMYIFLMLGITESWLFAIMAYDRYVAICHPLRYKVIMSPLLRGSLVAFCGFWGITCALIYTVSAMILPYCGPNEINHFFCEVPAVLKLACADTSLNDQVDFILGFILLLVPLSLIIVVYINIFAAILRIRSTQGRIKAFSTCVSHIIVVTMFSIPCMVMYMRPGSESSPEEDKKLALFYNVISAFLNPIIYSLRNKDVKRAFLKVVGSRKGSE
Summary of the method: (§1)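 Each entry records the cell line, G-protein, co-transfected protein and tags used. Methods varied with the source, often transient luciferase assays in mammalian cell lines. A receptor–molecule pair is called responsive (active) if the original authors judged its signal statistically different from baseline and non-responsive (inactive) otherwise.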

UniProt L7N210 = target: T2, UniProt L7N210
T2 sequence (whole entry): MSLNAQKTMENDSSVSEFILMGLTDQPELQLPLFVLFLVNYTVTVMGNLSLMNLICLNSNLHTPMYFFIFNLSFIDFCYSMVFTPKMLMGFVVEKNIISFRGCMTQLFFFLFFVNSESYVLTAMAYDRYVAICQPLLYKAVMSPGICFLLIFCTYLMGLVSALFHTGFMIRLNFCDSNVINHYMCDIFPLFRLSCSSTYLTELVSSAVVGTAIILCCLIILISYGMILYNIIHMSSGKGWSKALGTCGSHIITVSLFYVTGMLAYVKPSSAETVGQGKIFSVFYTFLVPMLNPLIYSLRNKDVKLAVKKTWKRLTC
Summary of the method: as §1

UniProt Q3KPB0 = target: T3, UniProt Q3KPB0
T3 sequence (whole entry): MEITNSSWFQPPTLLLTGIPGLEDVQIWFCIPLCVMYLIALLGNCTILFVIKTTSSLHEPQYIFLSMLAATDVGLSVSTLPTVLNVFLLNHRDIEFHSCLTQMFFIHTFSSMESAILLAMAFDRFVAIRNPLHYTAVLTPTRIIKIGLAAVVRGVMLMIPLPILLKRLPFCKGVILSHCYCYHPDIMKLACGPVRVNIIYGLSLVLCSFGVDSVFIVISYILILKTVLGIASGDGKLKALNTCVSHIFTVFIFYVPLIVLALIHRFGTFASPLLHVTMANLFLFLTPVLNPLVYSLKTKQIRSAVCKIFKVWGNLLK
Summary of the method: as §1

UniProt Q3U0P3 = target: T4, UniProt Q3U0P3
T4 sequence (whole entry): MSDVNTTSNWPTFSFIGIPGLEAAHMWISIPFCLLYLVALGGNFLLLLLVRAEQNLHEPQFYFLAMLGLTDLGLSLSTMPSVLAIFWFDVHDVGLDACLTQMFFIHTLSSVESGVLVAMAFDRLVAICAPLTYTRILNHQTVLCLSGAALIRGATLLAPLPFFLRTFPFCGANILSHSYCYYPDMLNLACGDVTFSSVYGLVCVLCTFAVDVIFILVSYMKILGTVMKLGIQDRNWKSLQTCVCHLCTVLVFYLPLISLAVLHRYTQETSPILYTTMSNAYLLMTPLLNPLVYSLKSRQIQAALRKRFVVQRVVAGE
Summary of the method: as §1

UniProt Q7TQU8 = target: T5, UniProt Q7TQU8
T5 sequence (whole entry): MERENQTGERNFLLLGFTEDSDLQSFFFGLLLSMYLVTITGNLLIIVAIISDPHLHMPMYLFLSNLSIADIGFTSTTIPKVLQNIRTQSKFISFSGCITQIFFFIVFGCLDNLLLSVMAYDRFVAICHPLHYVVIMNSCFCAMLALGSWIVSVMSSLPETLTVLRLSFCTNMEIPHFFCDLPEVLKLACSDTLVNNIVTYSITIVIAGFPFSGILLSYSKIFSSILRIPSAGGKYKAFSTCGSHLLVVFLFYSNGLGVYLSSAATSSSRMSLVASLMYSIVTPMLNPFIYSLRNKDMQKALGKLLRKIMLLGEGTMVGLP
Summary of the method: as §1

UniProt Q7TQV4 = target: T6, UniProt Q7TQV4
T6 sequence (whole entry): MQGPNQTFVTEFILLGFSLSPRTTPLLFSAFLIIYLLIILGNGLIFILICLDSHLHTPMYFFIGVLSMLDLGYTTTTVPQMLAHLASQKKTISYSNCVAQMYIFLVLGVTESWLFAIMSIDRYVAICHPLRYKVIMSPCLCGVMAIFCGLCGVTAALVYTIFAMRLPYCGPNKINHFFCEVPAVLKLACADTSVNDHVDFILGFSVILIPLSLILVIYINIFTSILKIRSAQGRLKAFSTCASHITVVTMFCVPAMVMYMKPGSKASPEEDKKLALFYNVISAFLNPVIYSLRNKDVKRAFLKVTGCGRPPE
Summary of the method: as §1

UniProt L7N0P5 = target: T7, UniProt L7N0P5
T7 sequence (whole entry): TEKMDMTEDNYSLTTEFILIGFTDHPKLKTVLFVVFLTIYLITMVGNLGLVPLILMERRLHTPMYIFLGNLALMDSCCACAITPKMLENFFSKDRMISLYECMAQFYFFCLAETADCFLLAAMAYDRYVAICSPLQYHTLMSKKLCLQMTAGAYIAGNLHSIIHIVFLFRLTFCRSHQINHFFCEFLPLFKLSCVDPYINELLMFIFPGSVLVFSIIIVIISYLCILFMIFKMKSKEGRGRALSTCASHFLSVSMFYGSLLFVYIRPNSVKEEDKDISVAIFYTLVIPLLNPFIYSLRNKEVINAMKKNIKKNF
Summary of the method: as §1

Measured: odorant receptor agonist call

CCCCCCCCC(=O)O
inactive: UniProt L7MU75 | UniProt L7N210 | UniProt Q3KPB0 | UniProt Q3U0P3 | UniProt Q7TQU8 | UniProt Q7TQV4

CCOC(=O)C(C)C
inactive: UniProt L7MU75 | UniProt L7N210 | UniProt Q3KPB0 | UniProt Q3U0P3 | UniProt Q7TQU8 | UniProt Q7TQV4

CCCCCCCCO
inactive: UniProt L7MU75 | UniProt L7N210 | UniProt Q3KPB0 | UniProt Q3U0P3 | UniProt Q7TQU8 | UniProt Q7TQV4

CCCCCCOC(C)=O
inactive: UniProt L7MU75 | UniProt L7N210 | UniProt Q3KPB0 | UniProt Q3U0P3 | UniProt Q7TQU8 | UniProt Q7TQV4

CC(C)=CCCC(C)CCO (centres undefined)
inactive: UniProt L7MU75 | UniProt L7N210 | UniProt Q3KPB0 | UniProt Q3U0P3 | UniProt Q7TQU8 | UniProt Q7TQV4

CCCCCCCCCO
inactive: UniProt L7MU75 | UniProt L7N210 | UniProt Q3KPB0 | UniProt Q3U0P3 | UniProt Q7TQU8 | UniProt Q7TQV4

CCCCCCO
inactive: UniProt L7MU75 | UniProt L7N210 | UniProt Q3KPB0 | UniProt Q3U0P3 | UniProt Q7TQU8 | UniProt Q7TQV4

CC12CCC(CC1=O)C2(C)C (centres undefined)
inactive: UniProt L7MU75 | UniProt L7N210 | UniProt Q3KPB0 | UniProt Q3U0P3 | UniProt Q7TQU8 | UniProt Q7TQV4

O=C(c1ccccc1)c1ccccc1
inactive: UniProt L7N210 | UniProt Q3KPB0 | UniProt Q3U0P3 | UniProt Q7TQU8 | UniProt Q7TQV4
active: UniProt L7MU75

C=C(C)C1CCC(C)C(=O)C1 (centres undefined)
inactive: UniProt L7MU75 | UniProt L7N210 | UniProt Q3KPB0 | UniProt Q3U0P3 | UniProt Q7TQU8 | UniProt Q7TQV4

CCCCCCCCOC=O
inactive: UniProt L7MU75 | UniProt L7N210 | UniProt Q3KPB0 | UniProt Q3U0P3 | UniProt Q7TQU8

CCc1occc(=O)c1O
inactive: UniProt Q3KPB0 | UniProt Q3U0P3 | UniProt Q7TQU8
active: UniProt L7MU75 | UniProt L7N210

CCCC(=O)C(C)=O
inactive: UniProt L7MU75 | UniProt L7N210 | UniProt Q3KPB0 | UniProt Q3U0P3 | UniProt Q7TQU8 | UniProt Q7TQV4

Cc1cnccn1
active: UniProt L7N0P5

CCc1cnc(C)c(C)n1
inactive: UniProt L7N0P5

CCc1nccnc1C
active: UniProt L7N0P5

CCCCCO
inactive: UniProt L7MU75 | UniProt L7N210 | UniProt Q7TQV4

CCc1nccnc1OC
active: UniProt L7N0P5

CCCC(C)=O
inactive: UniProt L7MU75 | UniProt L7N210 | UniProt Q7TQV4

COC1=C(C)OC(C)C1=O (centres undefined)
inactive: UniProt L7N0P5

CC1=NC(C)C(C)S1 (centres undefined)
active: UniProt L7N0P5

CC1CCc2nccnc21 (centres undefined)
active: UniProt L7N0P5

CCCCCOC(=O)CCCCC
inactive: UniProt L7MU75 | UniProt L7N210 | UniProt Q3KPB0 | UniProt Q3U0P3 | UniProt Q7TQU8 | UniProt Q7TQV4

CC(=O)c1nccnc1C
active: UniProt L7N0P5

C=Cc1cnccn1
active: UniProt L7N0P5

CCCCCCCC(=O)[O-].[H+]
inactive: UniProt L7N210 | UniProt Q7TQV4

CCCCOC=O
inactive: UniProt L7MU75 | UniProt L7N210 | UniProt Q3KPB0 | UniProt Q3U0P3 | UniProt Q7TQU8 | UniProt Q7TQV4

C=CCOC(=O)CCCCCC
inactive: UniProt L7MU75 | UniProt L7N210 | UniProt Q3KPB0 | UniProt Q3U0P3 | UniProt Q7TQU8 | UniProt Q7TQV4

CCCCCCCC(C)=O
inactive: UniProt L7MU75 | UniProt L7N210 | UniProt Q3KPB0 | UniProt Q3U0P3 | UniProt Q7TQU8 | UniProt Q7TQV4

CC(=O)Oc1ccccc1
inactive: UniProt L7MU75 | UniProt L7N210 | UniProt Q3KPB0 | UniProt Q3U0P3 | UniProt Q7TQU8 | UniProt Q7TQV4

CC(=O)c1cnccn1
active: UniProt L7N0P5

Cc1cncc(C)n1
active: UniProt L7N0P5

O=C(OCc1ccccc1)c1ccccc1O
inactive: UniProt L7MU75 | UniProt L7N210 | UniProt Q3U0P3 | UniProt Q7TQU8
